HSF1 inh = HSF1 inhibitors in luciferase reporter cells, primary screen, cell-based, NIH3T3, luminescence; NIH3T3-HGL HSE-luciferase, MG132-induced, luminescence 8 h; hits give low values; activity change, negative = inhibition, % at 7.5 µM (by protocol); 0.77% of 300,000 active; AID 2098, 2009;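 active means more than half of replicate wells show activity change below -50%, luminescence cut by over half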;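 further: luciferase reports HSF-1 transcriptional activity via heat shock element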
PHOSPHO1 inh = PubChem AID 1565; Phosphoethanolamine/phosphocholine phosphatase (Homo sapiens), Q8TCT1; 1.1% of 290,000 active; inhibition, % at 13.3 µM; recombinant PHOSPHO1, absorbance phosphatase assay; in the data active means inhibition above about 60%
Target sequence (Q8TCT1 whole entry, looked up): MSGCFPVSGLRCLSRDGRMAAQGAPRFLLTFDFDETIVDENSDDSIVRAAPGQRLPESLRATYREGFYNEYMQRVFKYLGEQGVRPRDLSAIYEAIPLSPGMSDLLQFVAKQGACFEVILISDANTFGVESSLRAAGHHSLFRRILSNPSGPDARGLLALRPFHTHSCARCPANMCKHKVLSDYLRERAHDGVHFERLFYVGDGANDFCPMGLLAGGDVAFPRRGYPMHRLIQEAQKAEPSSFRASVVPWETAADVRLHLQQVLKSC
AI-2 QS modul = Vibrio harveyi AI-2 quorum sensing modulators, primary screen, JMH597 strain, luminescence/OD600 ratio | 0.4% of 300,000 active | Vibrio harveyi JMH597 AI-2 luminescence/OD600 ratio, 9 h; hits give low values; strain lacks LuxN and CqsS sensors; 0 = neutral-control median | activity change, % at 7.5 µM; in the data active means activity change below about -75%, passing the limit was not always enough;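 further: luminescence divided by OD600 gain over 9 h not by final OD600 alone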
HSF1 activator = HSF-1 activators, primary screen, NIH3T3-HGL cells, MG132 stress, luminescence, single point | NIH3T3-HGL HSF-1 luciferase reporter, 8 h; 100% = twice DMSO control signal | activation, % at 9 µM | 1.7% of 300,000 active;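 active means mean replicate activation of at least 50% with a set share of replicates each reaching 50%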
core dimer inh = inhibitors of HCV core protein dimerization, primary screen, biochemical, TR-FRET, high-throughput; AID 1899, 2009; 0.33% of 300,000 active; inhibition, % at 5 µM; TR-FRET GST/Flag-core106 dimerization, 1536-well;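 active means inhibition above the mean of all tested compounds plus 3 SD, set per screening campaign, cut at about 45% in these data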
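System – GST-tagged and Flag-tagged HCV core protein residues 1-106 · Repeats – one well for each compound · Technique – TR-FRET 671 and 617 nm emission · Doses – one concentration, 5 µM, in 0.5% DMSO · Times – 4 h, 22.5 °C incubation · Also added – Eu donor and XL665 acceptor anti-tag antibodies · Measure – percent inhibition of core106 dimerization signal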
ALR H2O2 inh = inhibitors of human ALR sulfhydryl oxidase, primary screen, biochemical, H2O2 detection, HRP-luminol luminescence, single point; FAD-linked sulfhydryl oxidase ALR (Homo sapiens), P55789; purified ALR, DTT oxidation; inhibition, % (concentration not given with the values); 3.8% of 290,000 active; AID 485317, 2010;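 active means mean replicate inhibition above about 79%, with every replicate also reaching it, limit read from the data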
Target sequence (P55789 whole entry, looked up): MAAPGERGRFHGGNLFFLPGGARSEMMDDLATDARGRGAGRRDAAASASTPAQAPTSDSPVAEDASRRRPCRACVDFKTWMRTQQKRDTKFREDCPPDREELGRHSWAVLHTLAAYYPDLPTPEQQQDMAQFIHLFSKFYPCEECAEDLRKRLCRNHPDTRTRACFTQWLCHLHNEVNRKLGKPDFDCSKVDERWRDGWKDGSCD
Numbers stand for hits. Rows were chosen to be rich in hits. Some 6.8% of all compounds tested hit in one or more screens of this group.

Screening Cc1ccc(/C=C2\C(=O)NC(=S)N(c3ccc(F)cc3)C2=O)s1 returned HSF1 inh inactive, PHOSPHO1 inh inactive, AI-2 QS modul inactive, HSF1 activator inactive, core dimer inh inactive and ALR H2O2 inh inactive.
`CCOc1cccc(OCC)c2c(C)[n+](CC3CCCO3)c(C)c1-2` (stereo not drawn) gave HSF1 inh inactive, PHOSPHO1 inh 95, AI-2 QS modul inactive, HSF1 activator inactive, core dimer inh inactive and ALR H2O2 inh inactive.
Screening O=C1NC(=O)[C@]2(Cc3ccccc3N3CCN(c4ccccc4)CC32)C(=O)N1c1ccccc1 (stereo partly drawn) returned HSF1 inh inactive, PHOSPHO1 inh inactive, AI-2 QS modul inactive, HSF1 activator inactive, core dimer inh inactive and ALR H2O2 inh inactive.
`Cc1ccc(S(=O)(=O)N2CCCC2c2cccnc2)cc1` (stereo not drawn) gave HSF1 inh inactive, PHOSPHO1 inh inactive, AI-2 QS modul inactive, HSF1 activator inactive, core dimer inh inactive and ALR H2O2 inh inactive.
For Oc1ccc(C2=CCNCC2)cc1O the results were HSF1 inh inactive, AI-2 QS modul inactive, HSF1 activator inactive, core dimer inh inactive and ALR H2O2 inh 99.
`COc1ccc2ccccc2c1CNCCc1ccccc1` gave HSF1 inh inactive, PHOSPHO1 inh inactive, AI-2 QS modul inactive, HSF1 activator inactive, core dimer inh inactive and ALR H2O2 inh inactive.
CCOC(=O)c1c(/N=C/C2C(=O)NC(=O)NC2=O)sc2c1CCC2 was read as HSF1 inh inactive, PHOSPHO1 inh inactive, AI-2 QS modul inactive, HSF1 activator inactive, core dimer inh inactive and ALR H2O2 inh inactive.
Screening O=C1NC(=S)N(c2ccccc2)C(=O)/C1=C/c1ccco1 returned HSF1 inh inactive, PHOSPHO1 inh inactive, AI-2 QS modul inactive, HSF1 activator inactive, core dimer inh inactive and ALR H2O2 inh 99.
COc1ccc2[nH]cc(CCN=C(N)N)c2c1 was read as HSF1 inh inactive, PHOSPHO1 inh inactive, AI-2 QS modul inactive, HSF1 activator inactive, core dimer inh inactive and ALR H2O2 inh inactive.
For CCOC(=O)c1cc(CC)sc1/N=C/c1c(O)[nH]c(=S)[nH]c1=O the results were HSF1 inh inactive, PHOSPHO1 inh inactive, AI-2 QS modul inactive, HSF1 activator inactive, core dimer inh inactive and ALR H2O2 inh 98.
O=[As](O)(O)c1ccc(N=Nc2ccc(O)cc2)cc1 was read as HSF1 inh inactive, PHOSPHO1 inh inactive, AI-2 QS modul inactive, HSF1 activator inactive and ALR H2O2 inh 99.
S=C(c1ccc(Cl)cc1)N1CCOCC1 was read as HSF1 inh inactive, PHOSPHO1 inh 62, AI-2 QS modul inactive, HSF1 activator inactive, core dimer inh inactive and ALR H2O2 inh inactive.
COC(=O)C1=C(c2cccc(C#N)c2)C[C@@H]2CC[C@H]1N2C(=O)N1CCCCC1 was read as ALR H2O2 inh inactive.
CCCC/C(=N/O)c1c(C)[nH]c2ccccc12 was read as HSF1 inh inactive, PHOSPHO1 inh inactive, AI-2 QS modul inactive, HSF1 activator inactive, core dimer inh inactive and ALR H2O2 inh 99.
`Cc1ccc(NC(=O)CN2C(=O)CN=C(c3ccccc3)c3cc(Cl)ccc32)cc1` gave HSF1 inh inactive, PHOSPHO1 inh inactive, AI-2 QS modul inactive, HSF1 activator inactive and core dimer inh inactive.
For COc1cc(C(c2c(C)[nH]n(-c3ccccc3)c2=O)c2c(C)[nH]n(-c3ccccc3)c2=O)cc(OC)c1OC the results were HSF1 inh inactive, PHOSPHO1 inh inactive, AI-2 QS modul inactive, HSF1 activator 55, core dimer inh inactive and ALR H2O2 inh inactive.
Screening CC(=O)c1cn(CC(=O)NCCc2c[nH]c3ccccc23)c2ccccc12 returned HSF1 inh inactive, PHOSPHO1 inh inactive, AI-2 QS modul inactive, HSF1 activator inactive, core dimer inh inactive and ALR H2O2 inh inactive.
Screening COc1cc(/C=C/C(=O)c2c(O)n(CCc3ccccc3)c(=O)[nH]c2=O)ccc1O returned HSF1 inh inactive, PHOSPHO1 inh inactive, AI-2 QS modul inactive, HSF1 activator inactive, core dimer inh inactive and ALR H2O2 inh 97.
Cc1cc(C)c2c(c1)-c1cc(C)nn1C(c1cccnc1)N2 (stereo not drawn) was read as HSF1 inh inactive, PHOSPHO1 inh inactive, AI-2 QS modul inactive, HSF1 activator inactive, core dimer inh inactive and ALR H2O2 inh 99.
For O=C(/C=C/c1ccccc1)c1c(O)n(CCc2ccccc2)c(=O)[nH]c1=O the results were HSF1 inh inactive, PHOSPHO1 inh inactive, AI-2 QS modul inactive, HSF1 activator inconclusive, core dimer inh inactive and ALR H2O2 inh inactive.
For COc1ccccc1N1CCN(Cc2cccc(OC)c2O)CC1 the results were HSF1 inh inactive, PHOSPHO1 inh inactive, AI-2 QS modul inactive, HSF1 activator 88, core dimer inh inactive and ALR H2O2 inh inactive.
Screening COC(=O)C1=C(c2ccc(-c3ccccc3)c(F)c2)C[C@@H]2CC[C@H]1N2C(=O)NCCc1ccccc1 returned ALR H2O2 inh inactive.
For C[C@]12CCC3C(C(=O)C[C@H]4C[C@@H](O)CC[C@]34C)C1CCC2=O (stereo partly drawn) the results were ALR H2O2 inh inactive.
For [N-]=[N+]=NCCN1CCC(O)CCC1=O (stereo not drawn) the results were HSF1 inh inactive, PHOSPHO1 inh inactive, AI-2 QS modul inactive, HSF1 activator inactive, core dimer inh inactive and ALR H2O2 inh inactive.
`CCC1=Nc2cc(C(=O)N3CCC4(CC3)OCCO4)ccc2Sc2ccc(Br)cc21` gave HSF1 inh inactive, PHOSPHO1 inh inactive, AI-2 QS modul inactive, HSF1 activator inactive, core dimer inh inactive and ALR H2O2 inh inactive.
Screening Cc1cc(=O)oc2cc3c(cc12)CCCN3 returned HSF1 inh inactive, PHOSPHO1 inh inactive, AI-2 QS modul inactive, HSF1 activator inactive, core dimer inh inactive and ALR H2O2 inh 93.
Screening CN1C(=O)NC(=O)[C@]2(Cc3ccccc3N3CCN(c4ccccc4)CC32)C1=O (stereo partly drawn) returned HSF1 inh inactive, PHOSPHO1 inh 65, AI-2 QS modul inactive, HSF1 activator inactive, core dimer inh inactive and ALR H2O2 inh inactive.
`Oc1ccc(/C=N/NP(=S)(c2ccccc2)c2ccccc2)c(O)c1O` gave HSF1 inh inactive, PHOSPHO1 inh 84, AI-2 QS modul inactive, HSF1 activator inactive, core dimer inh inactive and ALR H2O2 inh 99.
For N#CC(C#N)=NNc1ccc(-n2ccc(C(F)(F)F)n2)cc1 the results were HSF1 inh inactive, PHOSPHO1 inh inactive, AI-2 QS modul inactive, HSF1 activator inactive, core dimer inh inactive and ALR H2O2 inh inactive.
Screening CCOC(=O)/C(CCCN(CC)CC)=N\O returned HSF1 inh inactive, PHOSPHO1 inh 95, AI-2 QS modul inactive, HSF1 activator inactive, core dimer inh inactive and ALR H2O2 inh inactive.
For CN1CCN(c2ccc([N+](=O)[O-])c3cccnc23)CC1 the results were HSF1 inh -57, PHOSPHO1 inh inactive, AI-2 QS modul inactive, HSF1 activator inactive, core dimer inh inactive and ALR H2O2 inh inactive.
